In ChEMBL document CHEMBL3120065, “Antifungal ether diglycosides from Matayba guianensis Aublet” (Bioorg Med Chem Lett, 2014):
In brackets after ≈: the same amount, converted by molar mass.

Assays:
Candida parapsilosis = assay: Antifungal activity against Candida parapsilosis ATCC 22019 assessed as growth inhibition by microdliution method; type: functional; conditions: Lodderomyces parapsilosis
PBMC = assay: Cytotoxicity against human PBMC assessed as cell viability after 72 hrs by MTT assay; type: cell-based
How it was run: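 Normal proliferating human peripheral blood mononuclear cells exposed to compound for 72 h; viability read by MTT; result given as IC50.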

Plasmodium falciparum = assay: Antiplasmodial activity against Plasmodium falciparum assessed as growth inhibition; type: functional, organism-based
[1] = Selectivity index, ratio of IC50 for human PBMC to MIC for Candida parapsilosis ATCC 22019

In the case of `CCCCCCCCCCCCCCCCO[C@@H]1O[C@H](CO)[C@@H](O)[C@H](O)[C@H]1O[C@@H]1O[C@@H](C)[C@H](OC(C)=O)[C@@H](O)[C@H]1OC(C)=O`, the MIC (Candida parapsilosis) is reported as 6.31 µM and the IC50 (PBMC) is reported as > 39.4 µM.
`CCC(C)n1ncn(-c2ccc(N3CCN(c4ccc(OCC5COC(Cn6cncn6)(c6ccc(Cl)cc6Cl)O5)cc4)CC3)cc2)c1=O` (stereo not drawn) [ITRACONAZOLE] showed an MIC (Candida parapsilosis) of 0.71 µM and an IC50 (PBMC) of 1.53 µM.
For `CCCCCCCCCCCCCCCCO[C@@H]1O[C@H](COC(C)=O)[C@@H](O)[C@H](OC(C)=O)[C@H]1O[C@@H]1O[C@@H](C)[C@H](OC(C)=O)[C@@H](OC(C)=O)[C@H]1OC(C)=O`, the IC50 (Plasmodium falciparum) was 13 µg/mL (≈ 17.1 µM).
For `CCCCCCCCCCCCCCCCO[C@@H]1O[C@H](CO)[C@@H](O)[C@H](O)[C@H]1O[C@@H]1O[C@@H](C)[C@H](OC(C)=O)[C@@H](OC(C)=O)[C@H]1O`, the “Selectivity Index” value [1] was 12.5, the MIC (Candida parapsilosis) was 3.15 µM and the IC50 (PBMC) was > 39.4 µM.
In the case of `C[C@@H]1[C@H](O)[C@@H](C)/C=C/C=C/C=C/C=C/C=C/C=C/C=C/[C@H](O[C@@H]2O[C@H](C)[C@@H](O)[C@H](N)[C@@H]2O)C[C@@H]2O[C@](O)(C[C@@H](O)C[C@@H](O)[C@H](O)CC[C@@H](O)C[C@@H](O)CC(=O)O[C@H]1C)C[C@H](O)[C@H]2C(=O)O` [AMPHOTERICIN B], the MIC (Candida parapsilosis) is reported as 4.33 µM and the IC50 (PBMC) is reported as > 5.41 µM.
Molecule `CCCCCCCCCCCCCCCCO[C@@H]1O[C@H](COC(C)=O)[C@@H](O)[C@H](O)[C@H]1O[C@@H]1O[C@@H](C)[C@H](OC(C)=O)[C@@H](OC(C)=O)[C@H]1OC(C)=O` has an IC50 (Plasmodium falciparum) of 15.7 µg/mL (≈ 21.8 µM).
With `COc1cccc2c1C(=O)c1c(O)c3c(c(O)c1C2=O)C[C@@](O)(C(=O)CO)C[C@@H]3O[C@H]1C[C@H](N)[C@H](O)[C@H](C)O1` [DOXORUBICIN] the IC50 (PBMC) was 1.7 µM.
`CCCCCCCCCCCCCCCCO[C@@H]1O[C@H](CO)[C@@H](O)[C@H](O)[C@H]1O[C@@H]1O[C@@H](C)[C@H](OC(C)=O)[C@@H](OC(C)=O)[C@H]1OC(C)=O` showed an MIC (Candida parapsilosis) of 189 µM and an IC50 (PBMC) of 25.4 µM.
`CCCCCCCCCCCCCCCCO[C@@H]1O[C@H](COC(C)=O)[C@@H](OC(C)=O)[C@H](O)[C@H]1O[C@@H]1O[C@@H](C)[C@H](OC(C)=O)[C@@H](OC(C)=O)[C@H]1OC(C)=O` showed an IC50 (Plasmodium falciparum) of 7.1 µg/mL (≈ 9.33 µM).
With `CCCCCCCCCCCCCCCCO[C@@H]1O[C@H](COC(=O)CCCCCCCCCCCCCCC)[C@@H](O)[C@H](O)[C@H]1O[C@@H]1O[C@@H](C)[C@H](OC(C)=O)[C@@H](OC(C)=O)[C@H]1OC(C)=O` the IC50 (Plasmodium falciparum) was 4.7 µg/mL (≈ 5.14 µM).
For `OC(Cn1cncn1)(Cn1cncn1)c1ccc(F)cc1F` [FLUCONAZOLE], the MIC (Candida parapsilosis) was 0.2 µM and the IC50 (PBMC) was > 16.3 µM.
